Vif imaging = blocks HIV Vif function; 340,000 tested, 0.35% active; HEK293T cells, Vif self-association by quenched fluorescence, imaging, 24 h; inhibition, % at 7.49 µM; AID 602346; in the data active = inhibition above about 50%, passing the limit was not always enough; inconclusive = no clear call, values can overlap the other calls; inactive = below about 31%
PglD inh = blocks C. jejuni PglD acetyltransferase activity | inhibition, % at 12.5 µM | 360,000 tested, 0.098% active | purified PglD enzyme, DTNB colorimetric CoA detection; in the data active = inhibition above about 16%, passing the limit was not always enough; inconclusive = no clear call, values can overlap the other calls
FGF22 binding = FGF22 (human) thermal shift binding; Q9HCT0; recombinant FGF22 thermal shift, SYPRO orange fluorescence; percent of sucrose octasulfate shift, DMSO zero; activity (Tm shift, normalised), % at 9.99 µM; 340,000 tested, 1.5% active;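 active = mean Tm shift, scaled 0 neutral to 100 positive control, at about 1.3% or above, every replicate too, limit read from the data; inconclusive = no clear call, values can overlap the other calls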
Target sequence (Q9HCT0 whole entry, looked up): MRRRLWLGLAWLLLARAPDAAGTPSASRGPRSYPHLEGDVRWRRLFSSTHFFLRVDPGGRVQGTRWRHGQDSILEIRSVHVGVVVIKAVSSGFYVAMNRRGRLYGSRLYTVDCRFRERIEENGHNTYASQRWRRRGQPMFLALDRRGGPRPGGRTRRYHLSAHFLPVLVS
PGC1a acetyl inh = PGC1a acetylation modulation, inhibitor mode; U2OS PGC1a acetylation, AlphaScreen anti-acetyl-lysine; with virally co-expressed GCN5 acetyltransferase; inhibition, % at 15.6 µM; 350,000 tested, 0.17% active;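 active = every replicate shows inhibition of at least 40%; inconclusive = mean inhibition at least 40% but some replicate below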;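 note: 0% = neutral control wells and 100% = positive control wells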
Ecoli rRNA inh = selective bacterial rRNA inhibition in E. coli. 350,000 tested, 1.6% active. E. coli WT GFP vs humanized-ribosome RFP mutants, fluorescence, 24 h; stronger effect = lower value; DMSO median 0, no signal -100. GFP signal change (wild-type ribosome), % (concentration not given with the values);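 active = significant combined selectivity score with lowered wild-type GFP, culture density cut under 30%, mutant RFP and density less affected; inactive = any of these conditions unmet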
Cneo AK release = Cryptococcus neoformans lysis via adenylate kinase release | C. neoformans lysis, adenylate kinase release luminescence, 4 h; normalised: neutral wells 0, clomiphene wells 100 | AID 651654 | 360,000 tested, 0.2% active | lysis activity, % at 15 µM;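 active = mean lysis activity across replicates of at least 80%, whatever share of replicates individually reach that level; inactive = mean lysis activity below 80%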
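Test system: log-phase Cryptococcus neoformans yeast cells. Input: 5 × 10^6 yeast cells/mL. Medium: fresh YPD growth medium. Doses: single dose. Incubation: static 4 h at 37 °C with compound, 1 h detection. Measured by: luminescent adenylate kinase detection reagent. Read-out: signal increase indicating cell lysis. Benchmarks: Clomiphene.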
* hit, by the source's call; ? = inconclusive; . = not tested or not shown. A selection: hits, their analogues and other compounds. The true share with any hit is near 2.9%.

SMILES	Vif imaging	PglD inh	FGF22 binding	PGC1a acetyl inh	Ecoli rRNA inh	Cneo AK release
Cc1ccc(C)n1-c1ccc(C(=O)Nc2ccccc2)cc1	-1.0	.	43.4*	.	-3.9	.
Cc1ccc(OCCC(=O)Nc2ccc(S(=O)(=O)N3CCCC3)cc2)cc1	-1.9	0.0	-0.2	-4.0	4.8	-2.2
COC(=O)C[C@@H]1C[C@@H]2c3cc(NC(=O)c4cccnc4)ccc3O[C@@H]2[C@@H](CO)O1	.	-1.9	-0.1	-2.4	-0.1	-8.5
Cc1c(C(=O)NCCSCc2c(F)cccc2Cl)cnn1-c1ccc(F)cc1	10.7	-4.1	0.3	2.3	-35.7*	4.3
CNC1CCc2cc(OC)c(OC)c(OC)c2-c2ccc(SC)c(=O)cc21 (stereo not drawn)	102.9*	.	-0.1	.	8.4	.
Cc1onc(C(=O)NN)c1C(=O)Nc1ncc(C(F)(F)F)cc1Cl	4.0	2.8	42.9*	-2.3	15.6	0.2
CCC1(CC)N([O-])C(C)=C(c2ccccc2)[N+]1=O	1.9	-8.5	.	14.5	.	1.7
CCOc1c2ccc(C(=O)NCc3ccc(OC(F)(F)F)cc3)cc2nn1CC	-1.8	-4.7	0.0	-7.2	-0.4	-0.5
COc1ccc(-c2csc(Nc3ccc(S(=O)(=O)Nc4cc(OC)nc(OC)n4)cc3)n2)cc1	-7.0	-3.7	.	-1.9	.	0.7
COc1ccc(NC(=O)c2ccc3c(c2)NC(=O)CS3)cc1	13.1	-0.3	-0.5	.	6.3	-0.4
COc1cccc(NC(=O)c2ccccc2-c2ccccc2C(=O)O)c1	2.3	1.4	-0.3	81.3*	-4.9	1.6
CCCNC(=O)N1CC2(CCN(C(=O)c3cnccn3)CC2)c2c([nH]c3cc(OC)ccc23)[C@@H]1CO	.	.	0.1	1.8	-1.1	.
O=C(/C=C/c1ccccc1)Oc1cccc(C(=S)N2CCOCC2)c1	-8.0	-6.2	-0.1	.	-6.3	-3.2
Cc1noc(C)c1S(=O)(=O)N(C)C[C@@H]1Oc2ccc(NC(=O)Nc3cccc4ccccc34)cc2CC(=O)N([C@@H](C)CO)C[C@H]1C	.	-0.9	-0.3	7.5	-5.1	-0.3
COCCNc1nc(-c2cc(C)n(CCc3ccc(OC)cc3)c2C)cs1	13.7	-1.0	43.3*	-1.1	16.2	2.4
Cc1ccccc1CNCCCSc1ncccn1	-3.2	8.5	-0.2	9.6	12.3	2.7
O=C(Nc1ccccc1)N1CCCCN2[C@H](CO)[C@H](c3ccc(C#CC4CC4)cc3)[C@H]2C1	.	-6.7	0.0	-18.2	-59.7	0.8
CCN(CCn1cccn1)C(=O)CC1C(=O)NCCN1Cc1ccc(OC)c(OC)c1 (stereo not drawn)	-16.5	4.1	0.4	.	9.0	-1.3
CCOCC(O)CNC(=O)c1ccc(OC2CCN(C(=O)c3cccnc3)CC2)cc1 (stereo not drawn)	-0.2	-4.3	-0.5	-1.6	11.4	0.5
O=C(NC1CCCCC1)C(c1ccc2ncccc2c1)N(Cc1ccc2c(c1)OCO2)C(=O)c1ccc2c(c1)OCCO2 (stereo not drawn)	-3.6	-0.2	0.5	96.0*	8.0	-3.1
CCOC(=O)c1cn(CC#N)c2cc(F)c(F)cc2c1=O	7.5	.	43.0*	11.2	2.5	.
COc1ccc(C2CC(c3ccccc3O)=NN2c2ccccc2)cc1 (stereo not drawn)	-5.6	.	0.1	0.7	-21.1*	.
CO[C@H]1CN(C)C(=O)c2cc(NC(=O)Nc3cccc(Cl)c3)ccc2OC[C@@H](C)NC[C@H]1C	.	1.2	-0.3	3.1	-4.9	2.1
COc1cc(C(=O)Nc2nnc(SC)s2)c([N+](=O)[O-])cc1OC	0.5	.	43.7*	.	15.6	.
CC(C)C1Nc2ccc(C(=O)NCCCN3CCOCC3)cc2NC1=O (stereo not drawn)	54.6*	4.8	.	.	.	-0.2
SMILES	Vif imaging	PglD inh	FGF22 binding	PGC1a acetyl inh	Ecoli rRNA inh	Cneo AK release
Cc1cc(/C=C(\C#N)C(=O)NCCc2c[nH]c3ccccc23)c(C)n1C	-1.9	.	0.3	.	-38.5*	.
C[C@@H]1CN([C@H](C)CO)C(=O)c2cc(NC(=O)Nc3ccccc3)ccc2O[C@H]1CN(C)C(=O)Nc1ccc2c(c1)OCO2	.	.	.	-0.7	3.5	.
Cc1cc(F)ccc1S(=O)(=O)Nc1ccccc1C(=O)NCc1cccnc1	-8.0	.	0.2	.	-23.6*	.
COc1ccc(-c2nn(-c3ccccc3)cc2C(=O)NC(=S)NNC(=O)c2ccncc2)cc1	59.6*	3.5	42.2	9.7	-37.8	-0.1
CC1=C(C(=O)OCc2ccccc2)C(c2ccc(C#N)cc2)NC(=O)N1CCCC(=O)O (stereo not drawn)	4.9	3.3	0.2	-9.1	-16.7*	1.6
COc1ccc2c3c(n(C)c2c1)[C@H](CO)N(C(C)=O)CC31CCN(S(=O)(=O)c2ccccc2)CC1	.	.	-0.1	-3.6	-3.5	.
CC(C)NC(=O)N(C)C[C@H]1OCCCC[C@@H](C)Oc2ccc(NC(=O)Nc3ccc(F)cc3)cc2C(=O)N([C@@H](C)CO)C[C@H]1C	.	1.4	0.0	-2.2	-5.3	-3.4
C[C@H]1CCCCO[C@@H](CN(C)C(=O)Nc2ccccc2)[C@@H](C)CN([C@@H](C)CO)C(=O)c2cc(NC(=O)c3ccccc3)ccc2O1	.	3.7	-0.6	7.5	-0.3	-2.1
CC(=O)c1cc(-c2ccccc2)n(CCC(=O)NC2CCCC2)c1C	-2.7	-3.8	44.4*	.	2.1	-0.7
COc1ccccc1Nc1nnc(C)c(=O)[nH]1	73.0*	0.5	.	.	.	3.3
N#CCCn1cc(C(=O)Nc2ccc(C(=O)O)cc2)c(-c2cccs2)n1	-10.9	.	0.6	.	1.6	.
C[C@H]1CN([C@@H](C)CO)C(=O)c2cc(C3=CCCC3)cnc2O[C@H]1CN(C)S(=O)(=O)c1cn(C)cn1	.	-2.5	0.1	12.7	4.8	-1.3
COC(=O)c1c(-n2c(C)cc(C=O)c2C)sc2c1CCCC2	84.1*	-2.9	0.1	-1.3	-44.5	4.4
Cc1ccc(NC(=O)COC(=O)CCc2c[nH]c3ccccc23)cc1[N+](=O)[O-]	11.4	.	43.0*	7.2	.	.
CCC(=O)Nc1ccc2c(c1)C(=O)N(C)C[C@@H](OC)[C@H](C)CN(C(=O)CN(C)C)[C@@H](C)CO2	.	.	.	7.7	2.5	.
O=C(NC(=S)Nc1ccccc1N1CCOCC1)c1cccs1	-4.1	.	-0.3	.	-29.0*	.
S=c1[nH]cnc2scc(-c3ccccc3)c12	2.3	13.2	0.0	-0.5	-29.2*	0.3
CC(C)CC1(C)N=C(c2ccccc2)C(=S)N1 (stereo not drawn)	7.0	1.5	0.0	-2.8	-1.0	82.1*
Cc1ccccc1S(=O)(=O)N1C[C@H]2CON(C)[C@H]2C[C@H]1c1cccc(N2CCOCC2)c1	-0.4	-2.2	0.1	3.8	-3.1	-0.2
CC(C)CC#Cc1ccc2c(c1)O[C@@H](CN(C)Cc1ccccc1)[C@H](C)CN([C@@H](C)CO)S2(=O)=O	.	.	.	28.8	-3.0	.
C[C@@H]1CN([C@H](C)CO)C(=O)c2cc(C#CC(C)(C)O)cnc2O[C@H]1CN(C)Cc1ccccn1	.	0.0	0.5	5.5	1.5	-5.8
CNC[C@H]1Oc2ccccc2C(=O)N(C)C[C@H]1C	.	.	.	.	-0.7	.
Cc1c(NC(=O)c2cc(-c3ccccc3)nc3ccccc23)c(=O)n(-c2ccccc2)n1C	18.4	0.9	0.1	9.6	-4.0	1.2
O=C(NNC(=O)c1ccc(F)cc1F)c1ccc2c(c1)OCO2	-8.9	.	44.0*	.	5.1	.
O=C(C[C@H]1C[C@@H]2c3cc(NC(=O)CC4CC4)ccc3O[C@@H]2[C@@H](CO)O1)NCc1ccc2c(c1)OCO2	.	-1.2	0.4	4.0	-3.2	0.8
